Reference: ChEMBL document CHEMBL4043277, “Enantioselective inhibitory abilities of enantiomers of notoamides against RANKL-induced formation of multinuclear osteoclasts” (Bioorg Med Chem Lett, 2017)
Active and inactive are the calls of the source. The rule behind the calls is not given here.

Legend:
[1] = tested on: RAW264; assay: Inhibition of RANKL-induced formation of multinuclear osteoclasts in mouse RAW264 cells at 10 ug/ml after 4 days by p-NPP substrate based absorbance method; format: functional, cell-based
Procedure, shortened: (§1)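 RAW264 cells in MEMα/10% FBS were plated for one day, then treated with compound plus soluble RANKL (250 ng/mL) for four days. After a PBS wash, cells were lysed on ice for 10 min in TRAP buffer (tartrate/acetate, pH 5.7). Extract was incubated with 2.5 mM p-nitrophenyl phosphate at 37°C for 4 h and stopped with NaOH. A405 was read in quadruplicate.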

[2] = Inhibition of RANKL-induced Atp6v0d2 mRNA expression in mouse RAW264 cells at 5 uM after 5 days by RT-PCR method relative to control; format: functional; conditions: RAW264.7, 120 h
Procedure, shortened: (§2)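 RAW264 cells grown in MEMα with 10% heat-inactivated FBS and penicillin/streptomycin at 37°C, 5% CO2. Cells were co-treated with RANKL (50 ng/mL) and compound for five days. Total RNA was analysed by real-time RT-PCR with SYBR Green: 95 °C 10 min, then cycles of 95 °C 10 s, annealing 5 s, 72 °C 14 s. Expression was calculated from duplicate experiments.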

[3] = Inhibition of RANKL-induced formation of multinuclear osteoclasts in mouse RAW264 cells after 4 days by p-NPP substrate based absorbance method; format: functional, cell-based; conditions: RAW264.7, 96 h; procedure, shortened: as §1
[4] = tested on: RAW264; assay: Inhibition of RANKL-induced formation of multinuclear osteoclasts in mouse RAW264 cells at 5 uM after 4 days by TRAP staining based assay; format: functional, cell-based
Procedure, shortened: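 RAW264 cells were treated with compound plus soluble RANKL (250 ng/mL) for four days, then fixed in 4% paraformaldehyde for 10 min at room temperature. They were stained 1 h at room temperature with naphthol AS-MX phosphate/fast red violet LB in tartrate/acetate, pH 5.2. TRAP-positive cells with three or more nuclei were scored as multinuclear osteoclasts.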

[5] = Inhibition of RANKL-induced Nfatc1 mRNA expression in mouse RAW264 cells at 5 uM after 5 days by RT-PCR method relative to control; format: functional; conditions: RAW264.7, 120 h; procedure, shortened: as §2
[6] = Inhibition of RANKL-induced Ctsk mRNA expression in mouse RAW264 cells at 5 uM after 5 days by RT-PCR method relative to control; format: functional; conditions: RAW264.7, 120 h; procedure, shortened: as §2
[7] = Inhibition of RANKL-induced Ocstamp mRNA expression in mouse RAW264 cells at 5 uM after 5 days by RT-PCR method relative to control; format: functional; conditions: RAW264.7, 120 h; procedure, shortened: as §2
[8] = Inhibition of RANKL-induced Acp5 mRNA expression in mouse RAW264 cells at 5 uM after 5 days by RT-PCR method relative to control; format: functional; conditions: RAW264.7, 120 h; procedure, shortened: as §2
[9] = Inhibition of RANKL-induced Dcstamp mRNA expression in mouse RAW264 cells at 5 uM after 5 days by RT-PCR method relative to control; format: functional; conditions: RAW264.7, 120 h; procedure, shortened: as §2

| Structure (SMILES) | osteoclast formation inhibition (active/not active) [1] | also measured |
| --- | --- | --- |
| C=CC(C)(C)[C@@]12Nc3c(ccc4c3C=CC(C)(C)O4)[C@]1(O)C[C@H]1C(=O)N3CCC[C@H]3C(=O)N12 | inactive |  |
| CC1(C)C=Cc2c(ccc3c2NC(=O)[C@]32C[C@]34NC(=O)[C@@]5(CCCN5C3=O)C[C@@H]4C2(C)C)O1 | Active |  |
| CC1(C)C=Cc2c(ccc3c2N(O)C(=O)[C@@]32C[C@@]34NC(=O)[C@]5(CCCN5C3=O)C[C@H]4C2(C)C)O1 | Active |  |
| CC(C)=CCc1c(O)ccc2c3c([nH]c12)C(C)(C)[C@H]1CC24CCCN2C(=O)C1(C3)NC4=O (mixture of isomers) | Active |  |
| CC(C)=CCc1c(O)ccc2c3c([nH]c12)C(C)(C)[C@@H]1C[C@@]24CCCN2C(=O)[C@]1(C3)NC4=O |  | inhibition at 5 µM [2]: 20 to 50%; IC50 [3]: 1.7 µM; inhibition [4]: inactive; inhibition at 5 µM [5]: 20 to 50%; inhibition at 5 µM [6]: 20 to 50%; inhibition at 5 µM [7]: 20 to 50%; inhibition at 5 µM [8]: 20 to 50%; inhibition at 5 µM [9]: 20 to 50% |
| C=CC(C)(C)[C@]1(C[C@@H]2NC(=O)[C@@H]3CCCN3C2=O)C(=O)Nc2c1ccc1c2C=CC(C)(C)O1 | inactive |  |
| CC1(C)C=Cc2c(ccc3c4c([nH]c23)C(C)(C)[C@@H]2C[C@]35CCCN3C(=O)[C@@]2(C4)NC5=O)O1 | Active |  |
| CC1(C)C=Cc2c(ccc3c2N(O)C(=O)[C@]32C[C@]34NC(=O)[C@@]5(CCCN5C3=O)C[C@@H]4C2(C)C)O1 | Active |  |
| CC1(C)C=Cc2c(ccc3c4c([nH]c23)C(C)(C)[C@H]2C[C@@]35CCCN3C(=O)[C@]2(C4)NC5=O)O1 | Active |  |
| CC1(C)C=Cc2c(ccc3c2NC(=O)[C@@]32C[C@@]34NC(=O)[C@]5(CCCN5C3=O)C[C@H]4C2(C)C)O1 | Active |  |
| CC(C)=CCc1c(O)ccc2c3c([nH]c12)C(C)(C)[C@H]1C[C@]24CCCN2C(=O)[C@@]1(C3)NC4=O |  | IC50 [3]: 4.4 µM |
